Most compounds without a hit are left out; they make up all but 1.7% or so of the library.
IDE cell activ: activators of human insulin-degrading enzyme in cells; 340,000 tested, 0.073% active; activation, % at 5.96 µM; P14735; HEK cells, FAbeta-B cleavage, fluorescence polarization; 0% vehicle, 100% cell-free pure enzyme wells;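 active = activation above the mean of all tested compounds plus 3 SD, set per screening campaign, cut at about 17% in these data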
TPT1 inhibitor: blocks Candida albicans tRNA 2'-phosphotransferase. recombinant caTPT1, FP RNA substrate dephosphorylation. inhibition, % at 5 µM. 300,000 tested, 0.81% active. AID 1962;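 active = inhibition above the mean of all tested compounds plus 3 SD, set per screening campaign, cut at about 24% in these data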
Rpn11 inh: blocks the human proteasome subunit Rpn11; O00487; human 26S proteasome, Ub4-pepOG fluorescence polarization; 20S core pre-blocked with epoxomicin; calls only at 20 µM; 360,000 tested, 0.59% active; AID 588493;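 active = inhibition at 20 µM, scaled to each plate's controls, above about 33%, limit read from the data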
Target sequence (O00487 whole entry, looked up): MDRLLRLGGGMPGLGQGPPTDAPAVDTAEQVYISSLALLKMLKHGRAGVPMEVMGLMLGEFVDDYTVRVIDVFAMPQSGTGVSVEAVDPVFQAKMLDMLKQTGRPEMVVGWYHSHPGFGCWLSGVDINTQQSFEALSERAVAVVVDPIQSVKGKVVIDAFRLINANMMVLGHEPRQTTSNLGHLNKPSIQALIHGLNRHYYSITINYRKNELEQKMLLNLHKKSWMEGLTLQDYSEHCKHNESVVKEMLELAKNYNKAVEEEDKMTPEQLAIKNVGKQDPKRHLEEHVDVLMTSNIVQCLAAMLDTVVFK
HNF4A DNA FP: change in binding of human HNF4 alpha to DNA; P41235; HNF4a-FITC DNA binding, fluorescence polarization, 1 h; activity change, % at 10 µM; 360,000 tested, 0.3% active; in the data active = activity change above about 30%, passing the limit was not always enough
CSN inh: inhibitors of human CSN-mediated cullin deneddylation | Q92905 | Purified CSN, SCF-Nedd8-OG deneddylation, fluorescence polarization | inhibition, % at 12.5 µM | 360,000 tested, 0.38% active | AID 651999;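 active = pattern-corrected inhibition above about 35%, with an unprinted fluorescence ratio check between 0.5 and 1.5, limit read from the data, passing the limit was not always enough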
Target sequence (Q92905 whole entry, looked up, one chain of several): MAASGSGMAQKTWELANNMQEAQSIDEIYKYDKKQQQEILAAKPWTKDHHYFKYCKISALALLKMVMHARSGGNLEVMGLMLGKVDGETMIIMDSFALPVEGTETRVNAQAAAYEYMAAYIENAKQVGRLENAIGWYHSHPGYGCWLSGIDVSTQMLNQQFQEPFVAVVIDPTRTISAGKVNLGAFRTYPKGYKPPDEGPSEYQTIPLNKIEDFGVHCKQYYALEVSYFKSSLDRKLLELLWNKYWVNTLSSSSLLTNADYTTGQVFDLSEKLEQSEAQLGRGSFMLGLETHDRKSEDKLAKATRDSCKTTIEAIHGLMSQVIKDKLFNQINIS
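Schedule: reaction 90 min, room temperature / Assay system: HEK293T-derived human Csn5 enzyme / Input: Csn5 at 0.24 nM final / Measure: inhibition of Csn5 cleavage, % / Control set: substrate-only high control, full reaction low control / Technique: fluorescence polarization of the substrate / Buffer or medium: Tris/NaCl/DTT buffer, pH 7.5 / Reagent: SCFSkp2-Nedd8OG substrate at 10 nM final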
IDE inh: inhibitors of human insulin-degrading enzyme in cells. inhibition, % at 5.59 µM. P14735. HEK cells, FAbetaB cleavage, fluorescence polarization. 320,000 tested, 0.41% active;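 active = percent inhibition above the average of all tested compounds plus 3 SD, set per screening campaign, cut at about 16% in these data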;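 also: IDE supplied by intact live HEK cells; FP after avidin binding of uncleaved biotin substrate so inhibition keeps polarization high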
Numbers stand for hits; n = inactive; x = no result shown; + = active, no number.

SMILES	IDE cell activ	TPT1 inhibitor	Rpn11 inh	HNF4A DNA FP	CSN inh	IDE inh
COc1ccccc1NS(=O)(=O)c1ccc(C)c(NC(=O)C2CCCO2)c1 (configuration not stated)	n	x	n	n	n	n
COC(=O)C1=C(C)NC(C)=C(C(=O)OC)C1c1ccc(-c2cc(Cl)ccc2Cl)o1	n	n	n	n	n	n
COc1ccc(OCc2n(CC(=O)OC3CC(C)CCC3C(C)C)c3ccccc3[n+]2C)cc1 (configuration not stated)	18.2	n	n	n	n	n
CN1CCC(N2CCN(C3CN(C4CCCC4)S(=O)(=O)C3)CC2)CC1 (configuration not stated)	x	x	n	n	144	x
c1ccc(C(c2nnnn2C2CCCC2)N2CCN(c3nc4ccccc4s3)CC2)cc1 (configuration not stated)	n	n	n	n	n	n
O=C(Cc1ccccc1)NCC(=O)OCc1cccc([N+](=O)[O-])c1	n	n	n	n	37.7	n
COC(=O)c1ccc2c(c1)C(C)(C)C(/C=C/c1ccc(OC)c(OC)c1OC)=[N+]2C	n	n	n	n	n	n
Cc1ccc(-c2csc3nc(-c4ccncc4)[nH]c(=O)c23)cc1	n	n	x	77.3	43.7	n
CCN(CC)CCN(Cc1cc2cc3c(cc2[nH]c1=O)OCO3)C(=S)NCc1ccco1	n	n	n	n	35.1	n
CCCSc1nc2sc3c(c2c(=O)[nH]1)CCN(Cc1ccccc1)C3	n	82	+	n	n	n
CCOC(=O)c1cnn2c(C)cc(-c3ccccc3)nc12	n	n	n	52.9	n	n
COc1ccc2c(c1O)Cc1ccccc1C2=O	n	n	n	n	n	n
COc1cccc(CSc2nc3ccccc3[nH]2)c1	n	n	n	32	n	n
COC(=O)CSc1nnc(CNC(=O)c2cc(OC)c(OC)c(OC)c2)n1C	n	n	n	28	n	n
CC(OC(=O)CC(C)c1ccccc1)C(=O)Nc1ccc(Cl)cn1 (configuration not stated)	n	x	n	n	43	x
S=c1[nH]ncn1/N=C/c1ccccc1	n	n	n	44.0	n	n
NS(=O)(=O)c1ccc(CNC(=O)COc2ccc3c4c(c(=O)oc3c2)CCCC4)cc1	n	n	n	n	n	n
Cc1ccc2nc(SCC(=O)Nc3cccc(F)c3)nc(=O)n2c1	n	n	n	n	n	n
CC(=O)c1ccc(NC(=O)c2cccc(N3C(=O)c4ccccc4C3=O)c2)cc1	n	n	+	n	n	n
CCN(CC(=O)Nc1ccc(NC(C)=O)cc1)C(=O)c1cc(CN2C(=O)c3ccccc3C2=O)ccc1OC	18	n	n	n	n	n
COc1ccc(S(=O)(=O)N2CCCC(C(=O)NCc3cccnc3)C2)cc1C (configuration not stated)	x	x	n	n	n	x
Cc1cccn2c(=O)c3cc(C#N)c(=N)n(CCN4CCOCC4)c3nc12	n	x	n	n	n	x
CCCCCC1C/C(=N\O)C=C(C)C1C(=O)OC (configuration not stated)	x	n	n	n	n	n
Cc1ccc(S(=O)(=O)Nc2ccccc2N2CCCCC2)cc1	n	x	n	n	n	n
COc1ccc(/C=N/NC(=O)c2cc(-c3ccccc3)nc3ccccc23)cc1O	n	n	n	n	n	n
SMILES	IDE cell activ	TPT1 inhibitor	Rpn11 inh	HNF4A DNA FP	CSN inh	IDE inh
Cc1c(C(=O)Nc2ccccc2)sc2nc(-c3ccccc3)cn12	n	n	n	n	n	23
Cc1ccc2c(c1)C(=O)OC1(O)C3C4C=CC(C4)C3C(=O)N21 (configuration not stated)	n	n	n	n	n	n
COC(=O)c1nnn(-c2ccc(F)c(Cl)c2)c1C(=O)OC	n	n	n	n	n	n
O=C1c2ccccc2NC(c2c(Cl)cccc2Cl)N1Cc1ccccc1 (configuration not stated)	n	n	n	n	n	n
COc1cc(CNC2CCCCCC2)cc(OC)c1OC	n	n	n	n	n	n
Cc1ccccc1COc1ccc(-c2nnn(CC(=O)O)n2)cc1	n	x	n	n	n	x
Cc1ccc(Cn2c(=N)n(CC(=O)c3ccc([N+](=O)[O-])cc3)c3ccccc32)cc1	n	n	x	63.6	42.5	n
CC(C)c1ccccc1NC(=S)NCc1nc2ccccc2[nH]1	n	n	n	n	n	n
CC(=O)NC(=S)NNC(=O)C(c1ccccc1)c1ccccc1	n	n	n	n	77.5	n
CCOc1ccc(C(=O)NCC(=O)Nc2ccncc2)cc1OCC	n	x	n	n	n	n
CCCCN1C(=O)C(=O)NC[C@H]1Cc1cccc2ccccc12	x	x	x	n	51	x
COc1ccc(NC(=O)CNC(=O)Cc2cccc3ccccc23)cc1	n	x	n	n	37	n
CCOC(=O)C1=C(CSc2nc(-c3ccccc3)ccc2C#N)OC(N)=C(C#N)C1c1ccccc1 (configuration not stated)	n	n	x	39.3	38.8	n
CN1CCC(N2CCN(C3CN(C4CCCCC4)S(=O)(=O)C3)CC2)CC1 (configuration not stated)	x	x	n	n	n	x
Cc1ccccc1OCCn1c(CCNC(=O)C(C)C)nc2ccccc21	n	n	n	n	n	n
CCOC(=O)N1CCN(c2nc(-c3ccc(F)cc3)cs2)CC1	n	n	n	n	n	17
CCOC(=O)/C(=C/c1ccc(OC(=O)c2ccncc2)cc1)C(C)=O	n	n	n	n	35.8	n
CC(C)C[C@H]1CN([C@@H](Cc2ccccc2)CN2CCC[C@@H]2CN2C(=O)C(=O)NC[C@@H]2Cc2ccc(O)cc2)C(=O)C(=O)N1CC1CCCCCC1	x	x	n	n	36.6	x
O=C(NCC(F)(F)F)c1ccc(S(=O)(=O)Nc2ccccc2N2CCCC2)cc1	n	x	+	n	73	n
COC(=O)c1c(NC(=O)CC2Nc3cc(C)c(C)cc3NC2=O)sc(C)c1C (configuration not stated)	n	n	+	n	n	n
COc1ccccc1C1=NC(c2ccc(F)cc2)N=C1C (configuration not stated)	n	n	n	n	n	n

Compound activity as filed in PubChem.
